From PubChem
V1R ag counter: agonists of human V1a receptor, primary screen, counter-screen for OXTR agonist project, fluorescence, CHO-V1R cells. Fluo-8 calcium fluorescence, agonist mode; 0% DMSO, 100% 3 nM vasopressin. activation, % at 3 µM. 0.25% of 320,000 active. AID 2797, 2010;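 active = activation above the mean activation of all tested compounds plus 3 SD, per screening run, cut at about 20% in these data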;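 also: signal is peak over basal fluorescence ratio across a 100 second FLIPR read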
OXTR potentiate: human OXTR potentiators, primary screen, fluorescence, CHO-OTR cells, Fluo-8 calcium. Fluo-8 calcium fluorescence, potentiator mode; 0% = oxytocin EC15, 100% = EC100. activation, % at 3 µM. 0.061% of 320,000 active. AID 2445, 2010;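 active = activation above that plate's cutoff, the mean activation of tested compounds plus 3 SD, cut at about 6.6% in these data, passing the limit was not always enough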;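 also: 100% uses oxytocin at 75 nM as the full agonist control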
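Material: human OTR in CHO cells. Compound: 3.0 µM, one dose. Timing: compound 6 min at room temperature before oxytocin, 100 s read. Evaluation: % activation of max/min ratio relative to oxytocin controls. Replication: single well per compound, singlicate. Signal: Fluo-8 calcium dye fluorescence.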
OXTR ag: human OXTR agonists, primary screen, fluorescence, CHO-OTR cells, Fluo-8 calcium. Oxytocin receptor (Homo sapiens), P30559. Fluo-8 calcium fluorescence; normalized: DMSO 0%, oxytocin 100%. activation, % at 3 µM. 0.32% of 320,000 active. AID 2435, 2010;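 active = activation above the mean of all tested compounds plus 3 SD, cutoff set per screening run, cut at about 20% in these data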;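 also: peak over basal fluorescence ratio from a 100 s FLIPR kinetic read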
TAAR1 ag: human TAAR1 agonists, primary screen, Fluo-8 calcium fluorescence, CHO RD-HGA16 cells. Trace amine-associated receptor 1 (Homo sapiens), Q96RJ0. vehicle wells 0%, saturating PEA agonist 100%. activation, % at 3 µM. 0.99% of 360,000 active. AID 624467, 2012;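 active = activation above the mean activation of all test compounds in the run plus 3 SD, cut at about 38% in these data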
Target sequence (Q96RJ0 whole entry, looked up): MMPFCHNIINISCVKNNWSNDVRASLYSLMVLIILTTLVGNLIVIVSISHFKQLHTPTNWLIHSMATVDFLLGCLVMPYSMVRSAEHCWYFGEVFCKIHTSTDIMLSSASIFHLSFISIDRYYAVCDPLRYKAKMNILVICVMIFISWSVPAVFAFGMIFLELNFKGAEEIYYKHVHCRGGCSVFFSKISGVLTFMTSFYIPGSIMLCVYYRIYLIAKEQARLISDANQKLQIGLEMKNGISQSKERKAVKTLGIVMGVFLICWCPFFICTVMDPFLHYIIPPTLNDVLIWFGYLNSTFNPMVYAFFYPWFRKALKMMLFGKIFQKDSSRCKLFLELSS
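System: CHO-derived RD-HGA16 cells with stable Gα16 and human TAAR1. Times: 17-24 h plating, Fluo-8 75 min 37 °C, 30 min RT. Measured by: calcium-sensitive Fluo-8 signal, excitation 470-495, emission 515-575 nm. Read-out basis: % activation relative to PEA EC100 response. Control set: DMSO and PEA EC100. Repeats: no replicates (n 1).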
TAAR1 antagonist: human TAAR1 antagonists, primary screen, Fluo-8 calcium fluorescence, CHO RD-HGA16 cells; inhibition, % at 3 µM; 1.5% of 360,000 active; AID 624466, 2012; antagonist;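 active = inhibition above a per-plate cutoff, the mean inhibition of test compounds on that plate plus 3 SD, cut at about 49% in these data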;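 also: 0% = DMSO plus EC80 beta-PEA response and 100% = DMSO alone without agonist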
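Material: RD-HGA16 CHO cells with stable hTAAR1 and Gα16; Dosing: single nominal final test compound concentration of 3 µM; Schedule: seeding 17-24 h prior, 75-min 37 °C, 30-min RT dye loading; Detection: kinetic Fluo-8 calcium fluorescence measurement; Measure: % inhibition from peak post-agonist over basal fluorescence ratio; Benchmarks: vehicle and agonist controls.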
OXTR ag confirm: human OXTR agonists, confirmation, fluorescence, CHO-OTR cells, triplicate; 20% of 390 active; shares compounds with OXTR ag; activation, % at 3 µM; Fluo-8 calcium fluorescence, agonist;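 active = mean activation above about 20% derived from the earlier single-dose screen, limit read from the data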;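 also: peak over minimum fluorescence ratio per well during a 100 second FLIPR read; 0% = DMSO alone and 100% = oxytocin high control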
V1aR counter 3x: V1a receptor agonists, calcium signal, counter-screen for OXTR agonist project, triplicate, fluorescence, CHO-V1R cells | 10% of 390 active | AID 434991, 2010 | Fluo-8 calcium fluorescence | shares compounds with OXTR ag | activation, % at 3 µM;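 active = mean activation over triplicate exceeds the hit threshold set in the earlier primary screen, cut at about 20% in these data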;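 also: peak over basal fluorescence ratio within a 100 second read; 0% = DMSO alone and 100% = 3 nM vasopressin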
Active calls of the source: *; · = no result given. A selection: hits, their analogues and other compounds. The true share with any hit is near 2.3%.

SMILES	V1R ag counter	OXTR potentiate	OXTR ag	TAAR1 ag	TAAR1 antagonist	OXTR ag confirm	V1aR counter 3x
CCOc1cccc(C2C(C(=O)c3ccc(C)o3)=C(O)C(=O)N2Cc2ccncc2)c1 (stereo not drawn)	0	-13	-1	15	-5	·	·
CC1(C(=O)Nc2ccc3c(c2)OCO3)CCN1Cc1csc2ccccc12 (stereo not drawn)	·	·	·	4	24	·	·
COCCOc1ccc(C(F)(F)F)cc1NC(=O)c1ccc(F)cc1	0	-8	-2	24	4	·	·
CCOC(=O)C1=C(Nc2ccc(Br)cc2)C(=O)N(CC)C1	·	·	·	1	-34	·	·
Cc1ccc(NS(=O)(=O)c2ccc(C(=O)OCC(=O)N3CCCCC3)cc2)cc1	19	-10	24*	41*	41	19	14
CC(NC(=O)CN1CCOCC1)c1ccccc1 (stereo not drawn)	1	1	21*	0	-11	0	0
O=C(NCCOc1ccccc1)c1ccccc1Cl	-1	2	0	0	-2	·	·
O=C(CSc1n[nH]c(-c2ccccc2)n1)NC1CCCCC1	0	-2	0	0	3	·	·
O=C(Nc1cccc(Br)c1)c1ccc(Cl)c(S(=O)(=O)N2CCOCC2)c1	15	-14	24*	30	73*	10	10
O=C(NC(=S)NNC(=O)[C@H]1C[C@@H]1c1ccccc1)c1ccc(F)cc1	18	-19	35*	41*	63*	22*	39*
CCOC(=O)c1sc(NC(=O)CN2C(=O)NC3(CCCCCCC3)C2=O)c(C(=O)OCC)c1C	0	5	0	0	-19	·	·
COC(=O)C1=C(C)N(Cc2cccc(C(F)(F)F)c2)C(=NCc2ccc3c(c2)OCO3)NC1c1cccc(Cl)c1 (stereo not drawn)	·	·	·	34	28	·	·
Nc1nc(-c2ccccc2)cn1N	0	-12	0	11	7	·	·
O=C1CN(C(=O)COC(=O)[C@@H]2CCCN2S(=O)(=O)c2ccc(Cl)cc2)c2ccccc2N1	0	0	0	3	-3	·	·
CC(C)N(CCNCC(O)COc1ccc(C(C)(C)c2ccccc2)cc1)C(C)C (stereo not drawn)	16	-24	23*	24	12	10	4
COc1ccc(NC(=O)c2cc(-c3cc(C)c(C)cc3O)n[nH]2)c(OC)c1	2	-21	-1	3	-12	·	·
O=C1NC[C@@H](Cc2cccc3ccccc23)N(CC2(c3ccccc3)CC2)C1=O	1	-10	23*	11	-6	0	0
C#CCNC(=O)c1ccc(OCc2ccccc2)cc1Cl	0	3	0	3	-29	·	·
COc1cc(/C=C/C(=O)O)cc(S(=O)(=O)Nc2cc(S(=O)(=O)N3CCCCC3)ccc2Cl)c1OC	·	·	·	0	-18	·	·
C=CCN(c1ccc(OC)cc1)S(=O)(=O)c1ccc(Cl)c(C(=O)OCC(=O)NC2CC2)c1	1	-10	-1	2	7	·	·
COC(=O)c1cc2c(c3c4cc(C)ccc4n(S(=O)(=O)c4cccc(C)c4)c13)C(=O)N(C)C2	·	·	·	-2	-41	·	·
CCCCc1c(-c2ccccc2OC)ncn1Cc1ccc(F)c(F)c1	·	·	·	1	7	·	·
Cc1ccc(S(=O)(=O)NCC(=O)OCC(=O)NCc2ccc3c(c2)OCO3)cc1	·	·	·	2	-11	·	·
O=[N+]([O-])c1ccc(NC(=S)NCc2ccc(F)cc2)cc1	14	-27	22*	12	38	12	10
CCSc1nsc(NC(=O)Nc2cccc(OC)c2)n1	13	-25	22*	9	32	11	11
SMILES	V1R ag counter	OXTR potentiate	OXTR ag	TAAR1 ag	TAAR1 antagonist	OXTR ag confirm	V1aR counter 3x
COc1ccc(CC(=O)NC(=S)Nc2ccc(S(=O)(=O)NC(C)(C)C)cc2)cc1	17	-23	20*	53*	31	17	15
O=c1c2cc(F)ccc2sn1-c1ccc(F)cc1	14	-10	18	·	·	·	·
CCOCCCn1c(SCC(=O)NC2CCCCC2)nc2ccccc2c1=O	·	·	·	3	-9	·	·
Cc1ccccc1OCC(=O)Nc1ccc(N2CCN(C)CC2)c(Cl)c1	13	-13	20*	39*	7	3	2
CCOC(=O)c1cnc2cc(-c3ccc(C)cc3)nn2c1C	·	·	·	4	-14	·	·
COc1ccc(C(CCNCc2ccc(OC(C)C)cc2)c2ccccc2OC)cc1 (stereo not drawn)	15	-18	22*	38*	38	12	9
COCCCNC(=O)c1nnn2c1nc(N)c1cc(Cl)ccc12	·	·	·	2	14	·	·
CCNC(=O)N1CCN(c2ccc(N3CCN(C(=O)NCC)[C@@H](C)C3)c(C)c2)[C@H](C)C1	·	·	·	0	-23	·	·
CCCC(=O)OC[C@H]1CN(C2CCCC2)S(=O)(=O)c2c(F)cccc2O1	·	·	·	1	-13	·	·
CN1CCS/C1=C/C=C1\SC(=S)N(CC(=O)O)C1=O	19	-7	33*	33	40	31*	38*
CCOc1ccc(OCC)c(NC(=O)CSc2nnnn2CC)c1	0	-16	22*	7	0	-1	-1
CC(=O)c1ccc(N2CCN(c3ccccc3O)CC2)c([N+](=O)[O-])c1	15	-33	23*	16	51*	14	13
COc1cccc(NC(=O)CCc2nnc3ccc(N4CCN(c5cccc(OC)c5)CC4)nn23)c1	0	-9	0	·	·	·	·
CCc1ccc2c(CC(=O)Nc3cccc(S(=O)(=O)N4CCOCC4)c3)coc2c1	6	-8	4	15	-7	·	·
C=CCN1C(=O)C(Cc2ccccc2Cl)SC1=Nc1ccc(C(=O)O)cc1 (stereo not drawn)	10	-12	21*	12	-2	8	8
COc1cc(/C=C2\Oc3cc(O)ccc3C2=O)ccc1O	12	-11	22*	5	10	13	21*
O=C(COc1ccc(C(=O)c2ccc(F)cc2)cc1)Nc1cccc(S(=O)(=O)N2CCOCC2)c1	9	-11	12	12	62*	·	·
